# Test results: publication PMC4423195 (Cell Death and Differentiation, 2015)
# “Also recorded” adds a separate entry of the source.
# Tests used:
# HT22 cells [1] = assay: FITC-Aβ42O binding/uptake in HT22 cells; assay type: cell-based, mouse; conditions: FITC-Aβ42O 0.1 μM, 2 h; MAB1965 1 : 500, MnCl2 0.5 mM or MgCl2 5 mM; n=4 replicates
# [2] = test system: DIV21 primary hippocampal neurons; assay: FITC-Aβ42O binding to DIV21 primary hippocampal neurons; assay type: cell-based; conditions: 100 nM FITC-Aβ42O, 1 h, 37 °C
# [3] = test system: transferrin receptor (TfR); assay: Cell surface biotinylation, surface TfR in HT22 cells; assay type: cell-based, mouse (HT22 mouse cell line); conditions: Aβ42O 1 μM, 2 h or FN coating; surface/total; n⩾3 replicates
# PrP^c = assay type: cell-based, mouse (HT22 mouse cell line)
# HT22 cells [4] = assay: H2DCF general ROS imaging; assay type: cell-based, mouse; conditions: Aβ42O 1 μM, 2 h, n=6
# Method in brief: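 HT22 cells pretreated 45 min (methods; legend gives 1 h) with or without HUTS-4 (1:250), MAB1965 (1:250) or Nox inhibitor III (40 nM), then Aβ42 oligomers (1 μM, 2 h). After PBS wash, loaded with H2DCF at 50 nM final in HBSS for 15 min at 37°C. Live-cell fluorescence imaging at 37°C under identical acquisition settings.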
# HT22 cells [5] = assay: JC-1 mitochondrial membrane potential imaging; assay type: cell-based, mouse; conditions: Aβ42O 1 μM, 2 h; HUTS-4 1 : 250, MAB1965 1 : 250, Nox inhibitor 40 nM; n=6
# Method in brief: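 HT22 cells pre-exposed 45 min (methods; legend says 1 h) to HUTS-4 (1:250), MAB1965 (1:250), Nox inhibitor III (40 nM) or none, then Aβ42 oligomers (1 μM, 2 h). Washed, incubated with JC-1 (0.5 μM final, PBS) 15 min at 37°C. Live-cell imaging at 37°C; membrane potential expressed as green/red ratio.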
# HT22 cells [6] = assay: Mitosox-Red mitochondrial superoxide imaging; assay type: cell-based, mouse; conditions: Aβ42O 1 μM, 2 h, n=6
# Method in brief: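 Following 45 min (methods; 1 h per legend) pretreatment ± HUTS-4 (1:250), MAB1965 (1:250) or Nox inhibitor III (40 nM), HT22 cells received Aβ42 oligomers (1 μM, 2 h). Washed, given Mitosox-Red at 5 μM final in PBS for 15 min at 37°C, washed again, fixed and imaged by confocal microscopy with identical settings.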
# [7] = target: β1-integrin-Fc (extracellular domain fused with human IgG-Fc) (Homo sapiens, UniProt P05556); assay: ELISA binding of biotin-Aβ42 to purified β1-integrin-Fc; conditions: n=4 replicates
# Vinculin = assay: FC-enriched fractionation of primary cortical neurons, Vinculin; assay type: cell-based, mouse; conditions: Aβ42O 1 μM, 2 h, n=3 replicates
# Method in brief: (§1)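 DIV14 cortical neurons from P0 WT or Cofilin+/− pups given Aβ42 oligomers (1 μM, 2 h). Cytosol extracted with saponin buffer (0.1% saponin, 25 mM HEPES, 75 mM potassium acetate) 10 min on ice; residue taken up in 2× SDS sample buffer with sonication (focal-contact fraction). Talin/Vinculin immunoblotted and normalized to vehicle controls set at 100%; n=3, t-test.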
# β1-integrin = assay type: cell-based, mouse (HT22 mouse cell line); conditions: Aβ42O 1 μM, 2 h; direct immunoblotting (total)
# Cofilin (mitochondrial) = assay: Translocation of Cofilin to mitochondria in HT22 cells; assay type: cell-based, mouse (HT22 mouse cell line); conditions: Aβ42O 1 μM; 0, 2, 4 h; n=4 replicates
# Method in brief: (§2)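 HT22 cells exposed to Aβ42 oligomers (1 μM) for 0, 2 or 4 h. Intact mitochondria separated from cytosol with a commercial isolation kit. Protein measured by BCA. Equal amounts run on SDS-PAGE, blotted to nitrocellulose, probed and detected by peroxidase secondary/ECL. Bands quantified densitometrically; n=4 replicates, t-test.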
# F-actin = F-actin staining in DIV21 hippocampal neurons; assay type: cell-based, mouse; conditions: Aβ42O 1 μM, 2 h, n=4–6 replicates
# Method in brief: (§3)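 Hippocampal neurons from P0 WT or Cofilin+/− pups grown on poly-D-lysine to DIV21, then given Aβ42 oligomers (1 μM, 2 h). Fixed in 4% paraformaldehyde 15 min at RT, serum-blocked, primary antibody (Drebrin or PSD95) overnight at 4°C, secondary 45 min at RT; F-actin stained by rhodamine-phalloidin. Mean intensity measured in spine-containing neurites; n=4–6, ANOVA with Tukey test.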
# 14-3-3/SSH1 complex = assay: 14-3-3/SSH1 complex, co-immunoprecipitation in HT22 cells; assay type: cell-based, mouse (HT22 mouse cell line); conditions: Aβ42O 1 μM, 2 h
# SSH1/Cofilin complex = assay: SSH1/Cofilin complex, co-immunoprecipitation in HT22 cells; assay type: cell-based, mouse (HT22 mouse cell line); conditions: Aβ42O 1 μM, 2 h; n=3 replicates
# HT22 cells [8] = assay: Annexin V/PI apoptosis assay, HT22 cells; assay type: cell-based, mouse; conditions: Aβ42O 1 μM, 24 h / 18 h, 1% FBS; n=4 replicates
# Method in brief: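 HT22 cells transfected for 48 h with Lipofectamine 2000 with control or SSH1 siRNA (100 nM final), then exposed to Aβ42 oligomers (1 μM, 18 h) in 1% FBS medium. Cells stained on coverslips with FITC-Annexin V and propidium iodide for 20 min at 25°C in the dark, PBS-washed and imaged by fluorescence confocal microscopy. Annexin V marks early apoptosis, PI late apoptosis.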
# [9] = test system: Cofilin (phospho-Cofilin); assay: Cytosolic phospho-Cofilin in HT22 cells; assay type: cell-based, mouse (HT22 mouse cell line); conditions: Aβ42O 1 μM; 0, 2, 4 h
# Method in brief: as §2
# Drebrin = Drebrin staining in DIV21 hippocampal neurons; assay type: cell-based, mouse; conditions: Aβ42O 1 μM, 2 h, n=4–6 replicates
# Method in brief: as §3
# PSD95 = PSD95 staining in DIV21 hippocampal neurons; assay type: cell-based, mouse; conditions: Aβ42O 1 μM, 2 h, n=4–6 replicates
# Method in brief: as §3
# Talin [10] = assay: FC-enriched fractionation of HT22 cells, Talin; assay type: cell-based, mouse (HT22 mouse cell line); conditions: Aβ42O (1 μM in text; 0, 0.25, 2 μM for 0, 2, 4 h in Figure S3 legend)
# Method in brief: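 HT22 cells exposed to Aβ42 oligomers. Cytosolic proteins released with saponin buffer (0.1% saponin, 25 mM HEPES, 75 mM potassium acetate) for 10 min on ice. Remaining membrane/cytoskeletal proteins extracted in 2× SDS sample buffer with sonication to give the focal-contact-enriched fraction. Talin detected by immunoblot with ECL.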
# focal Vinculin = assay: Focal Vinculin immunostaining in DIV21 primary hippocampal neurons; assay type: cell-based; conditions: Aβ42O 1 μM, 2 h, n=5 replicates
# [11] = test system: Cofilin (phospho-Cofilin); assay: Immunoblot of phospho-Cofilin in primary cortical neurons; assay type: cell-based, mouse; conditions: Aβ42O 1 μM, 2 h, n=4 replicates
# Talin [12] = assay: FC-enriched fractionation of primary cortical neurons, Talin; assay type: cell-based, mouse; conditions: Aβ42O 1 μM, 2 h, n=3 replicates
# Method in brief: as §1
# activated β1-integrin = assay: FITC-HUTS-4 staining of activated β1-integrin in primary hippocampal neurons; assay type: cell-based; conditions: DIV14 fixed and permeabilized neurons; Aβ42O 1 μM, 2 h; n=4 replicates
# [13] = SDS-PAGE/immunoblotting of Aβ42 oligomer preparations; assay type: physicochemical; conditions: immunoblotting of Aβ42O preparation
# [14] = HUTS-4 1 : 250, MAB1965 1 : 250, Nox inhibitor 40 nM
# [15] = DIV14 Cofilin^+/− cortical neurons
# β1-integrin-Fc (extracellular domain fused with human IgG-Fc), sequence (P05556 21-728): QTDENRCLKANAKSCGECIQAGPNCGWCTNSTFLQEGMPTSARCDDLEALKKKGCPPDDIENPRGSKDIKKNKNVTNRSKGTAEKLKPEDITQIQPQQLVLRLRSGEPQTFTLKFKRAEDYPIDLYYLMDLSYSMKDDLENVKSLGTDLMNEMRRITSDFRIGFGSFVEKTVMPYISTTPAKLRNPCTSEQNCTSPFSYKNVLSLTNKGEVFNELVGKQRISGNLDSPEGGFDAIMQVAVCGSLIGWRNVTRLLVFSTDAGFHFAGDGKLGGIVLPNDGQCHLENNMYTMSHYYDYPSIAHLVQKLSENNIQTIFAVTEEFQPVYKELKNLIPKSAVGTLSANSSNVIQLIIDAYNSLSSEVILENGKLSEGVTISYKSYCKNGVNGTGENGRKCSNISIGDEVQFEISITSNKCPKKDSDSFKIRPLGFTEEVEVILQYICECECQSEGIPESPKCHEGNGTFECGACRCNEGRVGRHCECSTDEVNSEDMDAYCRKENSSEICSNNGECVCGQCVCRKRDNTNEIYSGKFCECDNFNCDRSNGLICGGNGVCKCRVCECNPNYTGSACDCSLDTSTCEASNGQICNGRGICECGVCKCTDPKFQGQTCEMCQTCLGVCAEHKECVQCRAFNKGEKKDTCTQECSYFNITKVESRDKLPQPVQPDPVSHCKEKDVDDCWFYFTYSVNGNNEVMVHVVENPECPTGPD
compound,measurement,setting,value
[Cl][Mn][Cl] [MnCl2],effect on FITC-Aβ42O binding to HT22 cells,HT22 cells [1],significantly reduced
"FITC-Aβ42O: FITC-Aβ1-42 (American Peptide), oligomer preparation",FITC-Aβ42O binding to neurons (localisation),[2],associated with dendrites and dendritic spines
fibronectin [FN],effect on surface TfR,[3],"modestly, but significantly, increased surface/total transferrin receptor (TfR)"
same,effect on surface PrP^c,PrP^c,unaffected
c1ccc(Cn2nnc3c(Sc4nc5ccccc5o4)ncnc32)cc1 [NOX inhibitor],prevention of Aβ42O-induced change in H2DCF,HT22 cells [4]; [14],significantly prevented such changes
same,extent of restoration of JC-1 membrane potential,HT22 cells [5],not fully restored
same,prevention of Aβ42O-induced change in Mitosox-Red,HT22 cells [6]; [14],significantly prevented such changes
Aβ42 monomers: freshly solubilized monomer; tested as biotin-Aβ42M,"binding to β1-integrin-Fc, monomers and fibrils","[7]; 5 mM MgCl2, biotin-Aβ42M or biotin-Aβ42F",bound poorly to β1-integrin-Fc
amyloid-β protein 1–42 oligomers [Aβ42O],ROS levels (H2DCF),HT22 cells [4],increased ROS levels
same,"effect on FC Vinculin, Cofilin^+/− neurons",Vinculin; [15],did not significantly deplete Vinculin and Talin
same,"effect on FC-enriched/focal Vinculin, WT primary neurons",Vinculin; DIV14 cortical neurons,saliently reduced FC-enriched but not cytosolic (cyto) Vinculin and Talin; also recorded: depleted focal Vinculin and Talin
same,effect on total β1-integrin,β1-integrin,without altering total β1-integrin
same,translocation of Cofilin to mitochondria,Cofilin (mitochondrial),rapidly increased the translocation of Cofilin to mitochondria
same,"effect on F-actin, WT neurons",F-actin; spine-containing neurites,"significantly depleted F-actin, Drebrin, and PSD95"
same,"effect on F-actin, Cofilin^+/− neurons",F-actin; Cofilin^+/−,no significant effects
same,14-3-3/SSH1 complexes,14-3-3/SSH1 complex,reduced 14-3-3/SSH1 complexes
same,effect on surface TfR,[3],no significant effect on surface TfR
same,SSH1/Cofilin complexes,SSH1/Cofilin complex,significantly increased SSH1/Cofilin complexes
same,induction of early (Annexin V) and late (PI) apoptosis,HT22 cells [8],significant induction of early (Annexin V) and late (PI) apoptosis
same,mitochondrial superoxide (Mitosox-Red),HT22 cells [6],increased mitochondrial superoxide (Mitosox-Red)
same,phospho-Cofilin in the cytosol,[9],decreasing phospho-Cofilin in the cytosol
same,"effect on Drebrin, WT neurons",Drebrin; spine-containing neurites,"significantly depleted F-actin, Drebrin, and PSD95"
same,"effect on Drebrin, Cofilin^+/− neurons",Drebrin; Cofilin^+/−,no significant effects
same,"effect on PSD95, WT neurons",PSD95; spine-containing neurites,"significantly depleted F-actin, Drebrin, and PSD95"
same,"effect on PSD95, Cofilin^+/− neurons",PSD95; Cofilin^+/−,no significant effects
same,binding to β1-integrin-Fc with MnCl2,[7]; MnCl2 0.5 mM,essentially eliminated Aβ42O binding; also recorded: failed to support Aβ42O binding to β1-integrin-Fc
same,binding to β1-integrin-Fc in the absence of cation,[7]; no cation / absence of Mg^2+,did not bind to β1-integrin-Fc; also recorded: minimal binding
same,"effect on FC-enriched Talin, HT22 cells",Talin [10],saliently reduced FC-enriched but not cytosolic (cyto) Vinculin and Talin
same,focal Vinculin immunoreactivity in spine-containing dendrites,focal Vinculin,significantly reduced focal Vinculin immunoreactivity
same,effect on surface PrP^c,PrP^c,unaffected
same,Cofilin dephosphorylation/activation,[11]; WT primary cortical neurons,significantly induced Cofilin dephosphorylation/activation
same,Cofilin dephosphorylation in β1-integrin cKO neurons,[11]; β1-integrin cKO neurons (Lenti-Cre-mRFP),absent in β1-integrin cKO neurons
same,"effect on FC Talin, Cofilin^+/− neurons",Talin [12]; [15],did not significantly deplete Vinculin and Talin
same,"effect on FC-enriched/focal Talin, WT primary neurons",Talin [12]; DIV14 cortical neurons,saliently reduced FC-enriched but not cytosolic (cyto) Vinculin and Talin; also recorded: depleted focal Vinculin and Talin
same,reduction of FITC-HUTS-4-positive activated β1-integrin,activated β1-integrin,> 50%
same,oligomeric state on SDS-PAGE,[13],"contained SDS-resistant dimers, trimers, and tetramers"
Cc1c(C)c2c(c(C)c1O)CCC(C)(C(=O)O)O2 (stereo not shown) [Trolox],restoration of 14-3-3/SSH1 complexes reduced by Aβ42O,"14-3-3/SSH1 complex; prior treatment 30 min, MAB1965 1:250 or Trolox 200 µM",largely restored
